The structures appear in SMILES notation. The source made the active and inactive calls. No cut-off for these calls is given here.

The test system of assay [1] is MCF7. The experiment in a line: Antiproliferative activity against human MCF7 cells after 24 hrs of drug exposure followed by irradiation at 366 nanometer for 20 mins and subsequent incubation of 72 hrs in drug free media. As to conditions: MCF7, light or radiation study. It counts as functional, cell-based. The gist of the method:
(§1)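 Cells grown in MEM with 10% FCS at 37 °C, 5% CO2. Seeded for 48 h (HT-29) or 72 h (MCF-7) before drug. Graded concentrations were tested in six replicates. Continuous runs lasted 72 h (HT-29) or 96 h (MCF-7). Short runs used 24 h drug, then drug-free medium, optionally irradiated 20 min at 366 nm (4 W lamp, 5 cm). Biomass read by crystal violet. IC50 is the mean of ≥2 independent experiments.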

The subject of assay [2] is DNA. As to the kind of experiment: Binding affinity to calf thymus DNA assessed as change in melting temperature at concentration of 0.1 [compound]/[DNA]. It counts as nucleic-acid assay. The note with it: Bos taurus. The method, boiled down: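 CT DNA at 200 µM nucleotide with compound at 20 µM in 10 mM phosphate buffer, pH 7.2, 1% DMSO. Melting followed at 260 nm in 1 °C steps. Tm taken as the midpoint from first-derivative curves. ΔTm accurate within ±1 °C.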

Assay [3] has as its system MCF7. As to the kind of experiment: Antiproliferative activity against human MCF7 cells after 96 hrs by crystal violet staining. The class given is functional, cell-based. As to conditions: MCF7, 96 h. The method, boiled down:
as §1

Assay [4] has as its system MCF7. As to the kind of experiment: Antiproliferative activity against human MCF7 cells after 24 hrs of drug exposure followed by 72 hrs incubation in drug free media. The class given is functional, cell-based. The gist of the method:
as §1

The test system of another assay is Escherichia coli. The experiment in a line: Induction of photocleave of Escherichia coli pBR322 DNA after irradiation for 2 hrs at 265 nanometer. As to conditions: in the assay text read “365 nanometer” for “265 nanometer”. The gist of the method:
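pBR322 supercoiled plasmid (0.25 µg) in Tris–HCl pH 7.5 with compound at 50 µM (DMSO stock). Irradiated 2 h at 365 nm (8 W, 10 cm). Run on 1% agarose, ethidium bromide stain. Nicked/linear DNA quantified as percentage of total, mean of two experiments.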

The subject of assay [5] is HT-29. As to the kind of experiment: Antiproliferative activity against human HT29 cells after 24 hrs of drug exposure followed by 48 hrs incubation in drug free media. The class given is functional, cell-based. The gist of the method: as §1
Assay [6] has as its system HT-29. The experiment in a line: Antiproliferative activity against human HT29 cells after 24 hrs of drug exposure followed by irradiation at 366 nanometer for 20 mins and subsequent incubation of 48 hrs in drug free media. The note with it: HT-29, light or radiation study. The class given is functional, cell-based. The method, boiled down:
as §1

The test system of another assay is HeLa. As to the kind of experiment: Reduction of topoisomerase 2alpha protein level in human HeLa cells by Western blotting. It counts as functional, cell-based.
Assay [7] has as its system HT-29. As to the kind of experiment: Antiproliferative activity against human HT29 cells after 72 hrs by crystal violet staining. As to conditions: HT-29, 72 h. It counts as functional, cell-based. The gist of the method:
as §1

In assay [8] the test system is DNA. As to the kind of experiment: Binding affinity to calf thymus DNA assessed as decrease in helical B conformation at 245 nanometer wavelength by circular dichroism. The class given is nucleic-acid assay. As to conditions: Bos taurus. The method, boiled down:
(§2)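 CD spectra of CT DNA (200 µM nucleotide) after 60 min incubation with 20 µM compound. Recorded after equilibration, when ellipticity no longer changed. DNA concentration set by ε260 = 6600 M^-1 cm^-1.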
On the technique in general: CD spectra are sensitive to the conformation of chiral molecules.

Assay [9] relates to DNA. As to the kind of experiment: Binding affinity to calf thymus DNA assessed as increase in base stacking at 275 nanometer wavelength by circular dichroism. It counts as nucleic-acid assay. As to conditions: Bos taurus. The gist of the method: as §2

For orientation: IC50 means the midpoint of a concentration-inhibition curve. A low value points to greater potency. For orientation: ΔTm means the change in melting temperature against a reference sample. As for `CCSc1ccc2c3c(cccc13)C(=O)N(CCS)C2=O`, the IC50 in the assay on MCF7 [1], with MCF7 [3], in the assay with MCF7 [4], in the assay on HT-29 [5] and with HT-29 [6] was more than 50 µM throughout. Also, the ΔTm in the assay on DNA [2] is 2 °C. Further, the outcome in the assay on Escherichia coli was Active.
Regarding `CN(C)CCN1C(=O)c2cccc3c(Sc4ccccc4N)ccc(c23)C1=O`, the IC50 was determined as 4.9 µM with MCF7 [1]; 2.6 µM in the assay with MCF7 [3]; 4.8 µM in the assay with MCF7 [4]; 2.9 µM with HT-29 [7]; 2.8 µM in the assay on HT-29 [5]; 2.8 µM in the assay with HT-29 [6]. In addition, in the assay on DNA [2], the ΔTm is 9 °C. In addition, the outcome in the assay on Escherichia coli, with HeLa and in the assay on DNA [8] was Active.
As for `CN(C)CCN1C(=O)c2cccc3cccc(c23)C1=O`, the IC50 amounted to 11.3 µM in the assay on MCF7 [1]; 4.5 µM in the assay with MCF7 [3]; 11.6 µM with MCF7 [4]; 3.5 µM with HT-29 [7]; 7.2 µM in the assay with HT-29 [5]; 5.3 µM with HT-29 [6]. In addition, the ΔTm with DNA [2] is 6 °C. The outcome with Escherichia coli and in the assay with HeLa was Active.
`CN(C)CCN1C(=O)c2cccc3c2c(cc2c4ccccc4sc32)C1=O`: the IC50 with MCF7 [1] came to 0.18 µM; in the assay on MCF7 [3], 0.2 µM; in the assay on MCF7 [4] it was 0.17 µM; in the assay with HT-29 [7], 0.62 µM; in the assay with HT-29 [5], 0.23 µM; with HT-29 [6], 0.21 µM. For the same compound, the result in the assay on HeLa was Active.
With `CN(C)CCN1C(=O)c2cccc3c(SCc4ccccc4)ccc(c23)C1=O`, the IC50 in the assay with MCF7 [1] came out at 1.7 µM; in the assay with MCF7 [3], 3.4 µM; with MCF7 [4], 6.7 µM; in the assay with HT-29 [7], 4.1 µM; with HT-29 [5] it was 4.8 µM; in the assay on HT-29 [6] it was 1.3 µM. For the same compound, the ΔTm in the assay on DNA [2] was determined as 7 °C. Moreover, the result in the assay with Escherichia coli, with DNA [8] and in the assay on DNA [9] was Active. Besides, the result in the assay with HeLa was inactive.
Consider `CN(C)CCN1C(=O)c2cccc3c(Sc4nc5ccccc5s4)ccc(c23)C1=O`, for which the IC50 in the assay on MCF7 [1] was determined as 2.4 µM; in the assay on MCF7 [3] it was 2.7 µM; in the assay with MCF7 [4], 7.3 µM; in the assay with HT-29 [7], 4.4 µM; with HT-29 [5], 5.5 µM; in the assay with HT-29 [6], 1.8 µM. In the assay with DNA [2], the ΔTm was found to be 3 °C. Also, the outcome in the assay with Escherichia coli and in the assay on HeLa was Active.
As for `CCSc1ccc2c3c(cccc13)C(=O)N(CCN(C)C)C2=O`, the 50% inhibitory concentration (IC50) came out at 4.3 µM in the assay with MCF7 [1]; 4.4 µM with MCF7 [3]; 4.5 µM in the assay with MCF7 [4]; 1.9 µM with HT-29 [7]; 2.2 µM with HT-29 [5]; 2.5 µM with HT-29 [6]. In the assay with DNA [2], the ΔTm was 8 °C. Besides, the outcome with Escherichia coli, in the assay with HeLa, in the assay with DNA [8] and in the assay with DNA [9] was Active.
Turning to `CCCCSc1ccc2c3c(cccc13)C(=O)N(CCN(C)C)C2=O`, the IC50 in the assay with MCF7 [1] was found to be 4 µM; with MCF7 [3], 2.6 µM; in the assay with MCF7 [4], 5.7 µM; in the assay on HT-29 [7], 4.6 µM; in the assay with HT-29 [5], 4.3 µM; in the assay on HT-29 [6] it was 3 µM. Moreover, the ΔTm with DNA [2] worked out at 8 °C. In addition, the outcome in the assay on Escherichia coli, with DNA [8] and in the assay on DNA [9] was Active. Moreover, in the assay on HeLa, the outcome was inactive.

Values taken from ChEMBL document CHEMBL1155931, “Sulfur-substituted naphthalimides as photoactivatable anticancer agents: DNA interaction, fluorescence imaging, and phototoxic effects in cultured tumor cells” (Bioorg Med Chem, 2008).
